ChEMBL document CHEMBL1122496, “A new class of nonhormonal pregnancy-terminating agents. Synthesis and contragestational activity of 3,5-diaryl-s-triazoles” (J Med Chem, 1983)

Experiments:
Cricetinae gen. sp. [1] = assay: Pregnancy-terminating activity in hamster when administered perorally; format: functional, Cricetulus griseus; conditions: po
Cricetinae gen. sp. [2] = assay: (§1) Pregnancy-terminating activity in hamster when administered sc; format: functional
Cricetinae gen. sp. [3] = assay: as §1; format: functional, Cricetulus griseus
In short: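 Pregnant hamsters were dosed daily for 5 consecutive days, from day 4 to day 8. Compound was given in sesame oil with 20% benzyl benzoate to groups of 5–30 animals at three to six dose levels. ED50 is the dose that ended pregnancy in half of the animals.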

Rattus norvegicus [4] = assay: Pregnancy-terminating activity in Rat when administered sc; format: functional
In short: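 Pregnant rats were dosed once daily for 5 consecutive days, from day 6 to day 10. Compound was given in sesame oil containing 20% benzyl benzoate to groups of 5–30 animals at three to six dose levels. ED50 is the dose that terminated pregnancy in 50% of the animals.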

[5] = Solubility in sesame oil containing 20% of benzyl benzoate; format: physicochemical
Rattus norvegicus [6] = assay: Pregnancy-terminating activity in rat when administered sc; format: functional
In short: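 Pregnant rats were dosed once daily for 5 consecutive days, from day 6 to day 10. Compound was given in sesame oil containing 20% benzyl benzoate to groups of 5–30 animals at three to six dose levels.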

Rattus norvegicus [7] = assay: Pregnancy-terminating activity in rat when administered po; format: functional
[8] = Cricetinae gen. sp., sc, read-out: ED50

Compound	ED50 (Cricetinae gen. sp. [1]) [mg/kg]	ED50 (Cricetinae gen. sp. [2]; [8]) [mg/kg]	other results
COc1cccc(-c2n[nH]c(-c3ccccc3C(C)C)n2)c1	10	4	–
COc1cccc(-c2n[nH]c(-c3ccccc3C)n2)c1	5	0.08	–
Cc1ccccc1-c1n[nH]c(-c2ccccc2C)n1	> 10	0.7	–
CCCCc1ccccc1-c1n[nH]c(-c2ccccc2)n1	–	17	–
COc1cccc(-c2n[nH]c(-c3ccc(C)cc3)n2)c1	–	7	–
c1ccc(-c2nc3n(n2)Cc2ccccc2-3)cc1	–	–	ED50 (Cricetinae gen. sp. [3]): 3.5 mg/kg; ED50 (Rattus norvegicus [4]): 1.8 mg/kg; Solubility [5]: ~ 30 mg ml-1
Cc1ccc(-c2n[nH]c(-c3ccccc3)n2)cc1	–	> 20	–
COc1ccc(C)c(-c2n[nH]c(-c3ccccc3)n2)c1	–	> 10	–
COc1cccc(-c2n[nH]c(-c3cccc(C)c3)n2)c1	–	15	–
CCc1ccccc1-c1n[nH]c(-c2ccc(OC)c(OC)c2)n1	> 5	0.05	–
COc1ccccc1-c1n[nH]c(-c2ccccc2C)n1	> 5	0.5	–
CCc1ccccc1-c1n[nH]c(-c2cc(OC)cc(OC)c2)n1	–	10	–
C=CCOc1cccc(-c2nc(-c3ccccc3CC)n[nH]2)c1	5	0.12	–
CCc1ccccc1-c1n[nH]c(-c2cccc(-c3ccccc3)c2)n1	10	10	–
Cc1ccccc1-c1n[nH]c(-c2ccccc2Cl)n1	–	15	–
COc1cccc(-c2n[nH]c(-c3ccccc3C=O)n2)c1	10	0.1	–
CCc1ccccc1-c1n[nH]c(-c2ccccc2)n1	5	0.15	–
C=CCOc1cccc(-c2nc(-c3ccccc3C)n[nH]2)c1	5	0.15	–
Cc1ccccc1-c1nc(-c2ccc(N(C)C)cc2)n[nH]1	–	10	–
c1ccc(-c2nc3c4ccccc4ccn3n2)cc1	–	0.25	ED50 (Rattus norvegicus [4]): 2.5 mg/kg; Solubility [5]: ~ 10 mg ml-1
Cc1ccccc1-c1n[nH]c(-c2cccc(C(F)(F)F)c2)n1	> 20	0.6	–
Cc1ccc(C)c(-c2n[nH]c(-c3ccccc3)n2)c1	–	> 10	–
Cc1ccc(-c2n[nH]c(-c3ccccc3C)n2)cc1	–	20	–
COc1cccc(-c2n[nH]c(-c3cc(C)ccc3C)n2)c1	–	2.5	–
Cc1ccc(-c2n[nH]c(-c3ccccc3)n2)c(C)c1	> 5	0.2	–
Cc1cccc(-c2n[nH]c(-c3ccccc3C)n2)c1	–	4	–

Compound	ED50 (Cricetinae gen. sp. [1]) [mg/kg]	ED50 (Cricetinae gen. sp. [2]; [8]) [mg/kg]	other results
CCc1ccccc1-c1n[nH]c(-c2ccc3c(c2)OCO3)n1	3	0.03	ED50 (Rattus norvegicus [6]): 0.6 mg/kg; ED50 (Rattus norvegicus [7]): ~20 mg/kg
Cc1ccccc1-c1n[nH]c(-c2ccc(Cl)cc2)n1	–	4	–
CCCCc1ccccc1-c1n[nH]c(-c2cccc(OC)c2)n1	10	12	–
CCc1ccccc1-c1n[nH]c(-c2ccc(OC)cc2)n1	5	0.15	–
COc1ccc(-c2n[nH]c(-c3ccccc3)n2)c(C)c1	–	> 10	–
Cc1cc(Cl)ccc1-c1n[nH]c(-c2ccccc2)n1	4	0.14	–
Cc1cccc(-c2n[nH]c(-c3ccccc3)n2)c1	–	> 20	–
COc1cccc(-c2nc(-c3ccc(OC)cc3C)n[nH]2)c1	> 5	0.2	–
CCc1ccccc1-c1n[nH]c(-c2cccc(F)c2)n1	> 5	0.4	–
COc1cccc(-c2n[nH]c(-c3cc(Cl)ccc3C)n2)c1	–	0.35	–
COc1cccc(-c2n[nH]c(-c3ccc(Cl)cc3C)n2)c1	5	0.04	ED50 (Rattus norvegicus [6]): 0.5 mg/kg; ED50 (Rattus norvegicus [7]): > 10 mg/kg
CCc1ccccc1-c1n[nH]c(-c2cccc(OC)c2OC)n1	–	10	–
CC(C)c1ccccc1-c1n[nH]c(-c2ccccc2)n1	–	10	–
CCOc1cccc(-c2n[nH]c(-c3ccccc3C)n2)c1	5	0.06	–
c1ccc(-c2n[nH]c(-c3ccccc3)n2)cc1	10	6	–
Cc1ccccc1-c1n[nH]c(-c2cccc(Cl)c2)n1	> 20	0.6	–
c1ccc(-c2nc3n(n2)CCc2ccccc2-3)cc1	–	–	ED50 (Cricetinae gen. sp. [3]): 1 mg/kg; ED50 (Rattus norvegicus [4]): 16 mg/kg; Solubility [5]: ~ 100 mg ml-1
CCOc1cccc(-c2n[nH]c(-c3ccccc3CC)n2)c1	4	0.04	ED50 (Rattus norvegicus [6]): 0.3 mg/kg; ED50 (Rattus norvegicus [7]): > 10 mg/kg
Cc1ccccc1-c1n[nH]c(-c2ccc(-c3ccccc3)cc2)n1	–	10	–
COc1cccc(-c2n[nH]c(-c3ccccc3CO)n2)c1	15	0.08	–
Cc1ccccc1-c1n[nH]c(-c2ccccc2)n1	10	0.3	ED50 (Rattus norvegicus [6]): 2 mg/kg; ED50 (Rattus norvegicus [7]): 50 mg/kg; ED50 (Cricetinae gen. sp. [2]): 0.3 mg/kg; ED50 (Rattus norvegicus [4]): 2 mg/kg; Solubility [5]: > 100 mg/mL
COc1cccc(-c2n[nH]c(-c3cc(OC)ccc3C)n2)c1	–	1	–
COc1cccc(-c2n[nH]c(-c3ccc(C)cc3C)n2)c1	10	0.04	ED50 (Rattus norvegicus [6]): 0.6 mg/kg; ED50 (Rattus norvegicus [7]): > 10 mg/kg
CCc1ccccc1-c1n[nH]c(-c2cccc(C)c2C)n1	–	2	–
Cc1ccccc1-c1n[nH]c(-c2ccc(F)cc2)n1	–	3.5	–
Cc1ccc(Cl)cc1-c1n[nH]c(-c2ccccc2)n1	–	1.2	–
